Source: PubChem BioAssay
Jurkat NFkB inh – inhibitors of induced NF-kB luciferase reporter, primary screen, TCR NF-kB activation inhibitor project, cell-based, luminescence, uHTS. Jurkat, PMA/ionomycin-induced NF-kB luciferase reporter. inhibition, % at 4 µM. hit rate 0.53% among 330,000. AID 435003, 2010; in the data active = inhibition above about 50%
UPR CHOP act – activators of apoptotic CHOP UPR arm, primary screen, cell-based, CHO-CHOP luciferase reporter, luminescence, uHTS; UPR activation; percent of tunicamycin response over DMSO baseline; activation, % at 10 µM; hit rate 0.34% among 330,000;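 active = at 10 µM dose, activation of 40% or more, normalized to positive control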
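Test system: CHO CHOP reporter cells. Input: 500 CHO-CHOP cells per well. Medium: F12 with 10% FBS. Technique: luciferase luminescence. Measure: percent activation relative to tunicamycin control. Dosing: 10 µM compound, 0.5% DMSO. Timing: 16-18 h cell attachment, then 6 h compound exposure, 37 °C.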
XBP1 UPR activ – activators of adaptive XBP1 UPR arm, primary screen, cell-based, CHO-XBP1 luciferase reporter, luminescence, uHTS. IRE1-XBP1 UPR activation; percent of tunicamycin response, DMSO as zero. hit rate 0.33% among 330,000. activation, % at 20 µM;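 active = versus positive control, 20 µM dose yields 30% or more activation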
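Material: CHO-XBP1 cells stably carrying IRE1-XBP1-driven luciferase reporter | Medium: F12 with 10% serum | Compound dosing: 20 µM single concentration, DMSO 1% | Incubation: Overnight seeding at 37 °C, 6 h compound treatment at 37 °C | Detection: Steady-Glo luminescence read | Read-out basis: % activation of reporter signal versus tunicamycin and DMSO controls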
CHOP inh – inhibitors of CHOP promoter induction, primary screen, cell-based, unfolded protein response, luciferase reporter; inhibition, % at 10 µM; CHO-K1 CHOP-promoter luciferase, tunicamycin-induced, 15-18 h; hit rate 3.8% among 220,000;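 active = compounds that reduced the stress-induced luciferase reporter signal by more than about 70% of percent inhibition, limit read from the data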
697 NFkB inh – inhibitors of PMA/ionomycin-induced NF-kB reporter, 697 cells, primary screen, B-cell NF-kB inhibitor project, cell-based, luminescence, uHTS; inhibition, % at 4 µM; 697 B-cell NF-kB luciferase reporter, 16 h; AID 435022, 2010; hit rate 0.33% among 330,000; in the data active = inhibition above about 35%
CHOP inh conf – retest of CHOP induction inhibitors, confirmation, cell-based. AID 504437, 2011. shares compounds with CHOP inh. hit rate 45% among 2,100. CHO-CHOP promoter luciferase reporter, tunicamycin-induced, luminescence. inhibition, % at 10 µM;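 active = mean of three repeat readings of reporter signal inhibition above a set limit, cut at about 70% in these data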
Numbers stand for hits; 0 = inactive; - = not tested or not shown. The entries come from a sample that favours hits as a whole.

SMILES	Jurkat NFkB inh	UPR CHOP act	XBP1 UPR activ	CHOP inh	697 NFkB inh	CHOP inh conf
CCc1ccc(C(=O)/C=C/Nc2ccc(S(=O)(=O)Nc3cnc4ccccc4n3)cc2)cc1	0	0	0	101	0	0
O=C(/C=C/c1ccc(Cl)c([N+](=O)[O-])c1)Nc1ccc(N2CCCC2)cc1	0	0	0	0	0	-
Cc1ccc(-c2cc(-c3ccc(C)o3)nc(N)c2C#N)cc1	0	0	0	101	0	0
CCCn1c(C(C)Nc2nc(-c3ccc(C)cc3)cs2)nc2cc(Cl)c(Cl)cc21 (centres undefined)	0	0	0	-	0	-
O=C(Cc1c[nH]c2ccccc12)Nc1nnc(C2CC2)s1	0	0	0	0	0	-
CCOc1ccc(/C=N/N(C)c2ccccc2)cc1OC	0	0	0	100	0	0
O=C1c2cccc3c([N+](=O)[O-])ccc(c23)C(=O)N1c1ccc(Cl)cn1	0	0	0	109	0	0
CSc1ncccc1C(=O)Nc1cc(C)ccn1	0	0	0	-	0	-
Cc1cccc(Nc2cc(C)nc3ccccc23)c1	0	0	0	-	0	-
O=C(Nc1ccc(Oc2ccccc2)cc1)C1CCN(c2c3c(nc4ncnn24)CCC3)CC1	0	0	0	104	0	92
BrC(=C\c1ccccc1)/C=N/N1CCN(Cc2ccccc2)CC1	0	0	0	98	0	0
CCn1c(C)cc(/C=C2/SC(=O)N(CC(=O)N3CCCC3)C2=O)c1C	0	0	0	-	0	-
CCC/C=C1/CCCOC(C(=O)NCc2ccc(C)o2)(C(F)(F)F)C1 (centres undefined)	0	0	0	-	0	-
COc1ccc(-c2c3c(nc4sc(C(=O)Nc5cc(C)on5)c(N)c24)CCC3)cc1	0	0	0	0	0	-
Cc1cc([N+](=O)[O-])nn1Cn1nc([N+](=O)[O-])cc1C	0	0	0	0	0	-
O=C(N=C1SC2CS(=O)(=O)CC2N1c1cccc(Cl)c1Cl)C1CCCO1 (centres undefined)	0	0	0	-	0	-
O=C(CN1CCN(c2ncc(C(F)(F)F)cc2Cl)CC1)NCCNc1ncc(C(F)(F)F)cc1Cl	0	0	0	101	0	106
COC(=O)C1=C(C)N(CCCC(=O)O)C(=O)NC1c1ccc(C#N)cc1 (centres undefined)	0	0	0	-	0	-
CCOC(=O)n1c(=O)n(Cc2cccc(F)c2)c2ccccc21	0	0	0	0	0	-
O=C(O)COn1c(-c2ccc(Cl)cc2)nc2ccc(Cl)cc21	0	0	0	0	0	-
CC1=CN2C(=N)/C(=C/c3ccc([N+](=O)[O-])o3)C(=O)N=C2S1	-	-	-	107	-	0
Cc1cc(C)c(C#N)c(SCc2ccccc2[N+](=O)[O-])n1	0	0	0	0	0	-
CC(=O)c1cccc(NC(=O)c2ccc(Br)o2)c1	0	0	0	0	0	-
O=S(=O)(c1ccccc1)c1ccc(N2CCCCCC2)cc1	0	0	0	-	0	-
COc1ccc(-c2c3c(nc4sc5c(=O)[nH]c(C)nc5c24)CCC3)cc1	0	0	0	113	0	0
SMILES	Jurkat NFkB inh	UPR CHOP act	XBP1 UPR activ	CHOP inh	697 NFkB inh	CHOP inh conf
CC1=CN2C(=N)/C(=C/c3ccco3)C(=O)N=C2S1	0	0	0	0	0	-
Cc1cc(-c2cc(-c3ccc(Cl)cc3)nc(N)c2C#N)co1	0	0	0	106	0	0
CCCCn1c(SCc2nc(N)nc(N3CCCCC3)n2)nc2c1c(=O)n(C)c(=O)n2C	0	0	0	98	0	0
COc1ccc(C2=NS(=O)(=O)N(C)C(C(=O)N3CCC(C(N)=O)CC3)=C2)cc1	0	0	0	-	0	-
Cc1cc(/C=N/n2cnnc2)c(C)n1-c1ccc(OCc2ccccc2F)cc1	0	0	0	111	0	103
Cc1ccc(C(=O)N2C(=S)C(c3ccc(F)cc3)=NC23CCN(C)CC3)cc1	0	0	0	98	0	0
Cc1cc(Cl)c(S(=O)(=O)N2CCN(c3cccc(C)c3C)CC2)cc1OCC(N)=O	0	0	0	107	0	0
Cc1ccc(O)c(-c2cc(-c3cccc(Br)c3)n[nH]2)c1	0	0	0	97	0	0
Cc1ccc(C(=O)CN2/C(=C(\O)c3ccccc3)C(=O)c3ccccc3S2(=O)=O)c(C)c1	0	0	0	106	0	0
Fc1c(F)c(C(F)(F)F)c(F)c(F)c1N/N=C\c1cccs1	0	0	0	101	0	89
Cc1ccc(S(=O)(=O)CC#CCOC(=O)c2ccc([N+](=O)[O-])cc2)cc1	0	0	0	107	0	108
COc1cc(OC)cc(C(=O)NNC(=O)C(=O)Nc2cc(OC)c(Cl)cc2OC)c1	0	0	0	-	0	-
CCOCCOc1cccc(C(=O)NC(c2ccccc2)c2ccccc2)c1	0	0	0	-	0	-
CCN(CCO)c1ncnc2c1sc1nc(C(C)C)c3c(c12)CC(C)(C)OC3	0	0	0	99	0	103
Oc1cccc(C2c3[nH]c4ccccc4c3CCN2Cc2ccc3c(c2)CCO3)c1 (centres undefined)	0	0	0	106	0	0
CCCOc1ccc(N2C(=O)CC(SC(=NCC)Nc3cccc(F)c3)C2=O)cc1 (centres undefined)	0	0	0	105	0	108
COc1cc(Nc2c3c(nc4ccccc24)CCC3)cc(OC)c1OC	0	0	0	-	0	-
Cc1sc2ncnc(SCC(=O)NC(C)(C)C)c2c1C	0	0	0	0	0	-
Cc1ccc(NC(=O)c2cc(N3C(=O)C=CC3=O)ccc2N2CCOCC2)cc1Cl	-	-	-	100	-	0
Cc1ccc(-n2c(C)cc3c2CC(C)(C)CC3=O)cc1C	0	0	0	105	0	0
COC(=O)c1ccc(-c2sc3nc(N4CCOCC4)c4c(c3c2N)CC(C)(C)OC4)o1	0	0	0	102	0	0
Oc1ccc(Br)cc1-c1cc(-c2ccccc2F)[nH]n1	0	0	0	98	0	100
Cc1cccc(NCC(=O)N/N=C\c2cccc(Oc3ccccc3)c2)c1	0	0	0	104	0	81
Cc1cccc(C)c1N1CCN(c2ccc3nnc(C(F)(F)F)n3n2)CC1	0	0	0	106	0	102
Cn1c(SCc2ccccn2)nc2c1c(=O)[nH]c(=O)n2C	0	0	0	0	0	-
CC(C)(C)c1cc(OC(=O)c2ccccc2F)ccc1O	0	0	0	105	0	0
COc1cccc(NC(=O)CN(C)C(=O)C(C)Sc2ccccc2)c1 (centres undefined)	0	0	0	-	0	-
